“And” between values parts separate entries of the source, which are not always exact repeats. Equal values may be shown once. Read-outs that look alike come from different tables or passages of the source.
Assays:
[1] = cited from earlier work
[2] = type: in vivo, human
Procedure, shortened: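 Three-period crossover in 18 healthy males aged 18–45 y with a 14-day washout. Dosing was fasted, or within 30 min of starting a high-fat/high-calorie or low-fat meal, with 240 mL water and no food for ≥4 h. EDTA plasma was sampled 0–168 h and assayed by LC-MS/MS (MRM, d6 internal standard). NCA gave parameters; log-transformed values were fitted by mixed-effects model for geometric mean ratios with 90% CI.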

[3] = Safety evaluation; type: in vivo, human; details: single oral 300 mg
Procedure, shortened: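 Each of the three dosing periods had 8 days of post-dose follow-up. Monitoring covered physical examination, vital signs, 12-lead ECG, haematology, urinalysis, biochemistry, coagulation and adverse events. Vital signs and ECG were taken within 1 h pre-dose, at 3 h ±30 min post-dose, and daily at other visits. Adverse events were graded by NCI CTCAE v5.0. All 18 dosed subjects formed the safety set.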

[4] = system: c-Met-dependent non-small cell lung cancer (NSCLC) and other tumor models; details: SCC244 at 10 mg/kg; cited from earlier work
[5] = no reference given, cited from earlier work
[6] = single oral 300 mg, fasting, n=18
[7] = single oral 300 mg, high-fat meal, n=17
[8] = single oral 300 mg, low-fat meal, n=18
[9] = single oral 300 mg, n=17, bioavailability analysis set

## CS(=O)(=O)CCNCc1ccc(-c2ccc3ncnc(Nc4ccc(OCc5cccc(F)c5)c(Cl)c4)c3c2)o1 [Lapatinib]
[1]
  Bioavailability increase with a high-fat meal: 161%
  Bioavailability increase with a low-fat meal: 80%

## Cn1cc(-c2cnc3cnn(S(=O)(=O)c4cnc5ccc(-c6cnn(C)c6)cn45)c3c2)cn1 [SCC244]
[2]; male, human, plasma, po, 300 mg
  Tmax: 4 h
[2]; male, human, plasma, po, 300 mg, AUC0-inf (geometric mean), single oral 300 mg, fasting, n=17, bioavailability analysis set
  AUC(0-inf): 25300 ng·h/mL
[2]; male, human, plasma, po, 300 mg, AUC0-inf (geometric mean), single oral 300 mg, high-fat meal, n=17, bioavailability analysis set
  AUC(0-inf): 59700 ng·h/mL
[2]; male, human, plasma, po, 300 mg, AUC0-inf (geometric mean), single oral 300 mg, low-fat meal, n=17, bioavailability analysis set
  AUC(0-inf): 55300 ng·h/mL
[2]; male, human, plasma, po, 300 mg, AUC0-inf, mean (SD), single oral 300 mg, fasting, n=18
  AUC(0-inf): 27700 ng·h/mL
[2]; male, human, plasma, po, 300 mg, AUC0-inf, mean (SD), single oral 300 mg, high-fat meal, n=17
  AUC(0-inf): 65100 ng·h/mL
[2]; male, human, plasma, po, 300 mg, AUC0-inf, mean (SD), single oral 300 mg, low-fat meal, n=18
  AUC(0-inf): 60500 ng·h/mL
[2]; male, human, plasma, po, 300 mg, AUC0-t (geometric mean), single oral 300 mg, fasting, n=17, bioavailability analysis set
  AUC(0-t): 24800 ng·h/mL
[2]; male, human, plasma, po, 300 mg, AUC0-t (geometric mean), single oral 300 mg, high-fat meal, n=17, bioavailability analysis set
  AUC(0-t): 58900 ng·h/mL
[2]; male, human, plasma, po, 300 mg, AUC0-t (geometric mean), single oral 300 mg, low-fat meal, n=17, bioavailability analysis set
  AUC(0-t): 54300 ng·h/mL
[2]; male, human, plasma, po, 300 mg, AUC0-t, mean (SD), single oral 300 mg, fasting, n=18
  AUC(0-t): 27200 ng·h/mL
[2]; male, human, plasma, po, 300 mg, AUC0-t, mean (SD), single oral 300 mg, high-fat meal, n=17
  AUC(0-t): 64100 ng·h/mL
[2]; male, human, plasma, po, 300 mg, AUC0-t, mean (SD), single oral 300 mg, low-fat meal, n=18
  AUC(0-t): 59600 ng·h/mL
[2]; male, human, plasma, po, 300 mg, Cmax (geometric mean), single oral 300 mg, fasting, n=17, bioavailability analysis set
  Cmax: 824 ng/mL
[2]; male, human, plasma, po, 300 mg, Cmax (geometric mean), single oral 300 mg, high-fat meal, n=17, bioavailability analysis set
  Cmax: 1610 ng/mL
[2]; male, human, plasma, po, 300 mg, Cmax (geometric mean), single oral 300 mg, low-fat meal, n=17, bioavailability analysis set
  Cmax: 1600 ng/mL
[2]; male, human, plasma, po, 300 mg, Cmax, mean (SD), single oral 300 mg, fasting, n=18
  Cmax: 869 ng/mL
[2]; male, human, plasma, po, 300 mg, Cmax, mean (SD), single oral 300 mg, high-fat meal, n=17
  Cmax: 1730 ng/mL
[2]; male, human, plasma, po, 300 mg, Cmax, mean (SD), single oral 300 mg, low-fat meal, n=18
  Cmax: 1750 ng/mL
[2]; male, human, plasma, po, 300 mg, Mean t1/2 under different meal conditions, single oral 300 mg, low-fat meal, high-fat meal and fasted groups
  half-life: 24.7 to 26.1 h
[2]; male, human, plasma, po, 300 mg, t1/2, mean (SD), single oral 300 mg, fasting, n=18
  half-life: 26.1 h
[2]; male, human, plasma, po, 300 mg, t1/2, mean (SD), single oral 300 mg, high-fat meal, n=17
  half-life: 24.7 h
[2]; male, human, plasma, po, 300 mg, t1/2, mean (SD), single oral 300 mg, low-fat meal, n=18
  half-life: 25.6 h
[2]; [6]
  %CV (AUC0-inf), inter-subject variability: 44.0%
  %CV (AUC0-t), inter-subject variability: 44.2%
  %CV (Cmax), inter-subject variability: 34.3%
  CL/F, mean (SD): 12.8 (5.5) L/h
[2]; [7]
  %CV (AUC0-inf), inter-subject variability: 35.3%
  %CV (AUC0-t), inter-subject variability: 34.8%
  %CV (Cmax), inter-subject variability: 30.5%
  CL/F, mean (SD): 5.7 L/h and 5.7 (4.2) L/h
  Tmax, median (range): 4.0 (2.0–12.0) h
[2]; [8]
  %CV (AUC0-inf), inter-subject variability: 31.6%
  %CV (AUC0-t), inter-subject variability: 31.5%
  %CV (Cmax), inter-subject variability: 30.2%
  CL/F, mean (SD): 6.3 L/h and 6.3 (5.8) L/h
  Tmax, median (range): 4.0 (2.0–8.0) h
[2]; [9]
  AUC0-inf geometric mean ratio (90% CI) of high-fat meal vs fasting: 235.9% (207.5–268.3%)
  AUC0-inf geometric mean ratio (90% CI) of low-fat meal vs fasting: 218.3% (192.0–248.3%)
  AUC0-t geometric mean ratio (90% CI) of high-fat meal vs fasting: 237.4% (208.7–270.0%)
  AUC0-t geometric mean ratio (90% CI) of low-fat meal vs fasting: 219.2% (192.7–249.3%)
  Cmax geometric mean ratio (90% CI) of high-fat meal vs fasting: 194.8% (174.3–217.7%)
  Cmax geometric mean ratio (90% CI) of low-fat meal vs fasting: 194.6% (174.1–217.5%)
[3]; all meal conditions
  Other tolerability assessments (laboratory parameters, vital signs, physical examination, 12-lead ECGs): No clinically significant abnormalities
  SAEs or AEs leading to permanent discontinuation: No SAEs or AEs leading to permanent discontinuation were reported
[3]; fasted, 12/18 subjects
  Incidence of AEs (subjects with any AE): 66.7%
[3]; fasting, n=18
  Incidence of AE blood fibrinogen decreased: 16.7% (3)
  Incidence of AE dizziness: 16.7% (3)
  Incidence of AE head discomfort: 5.6% (1)
  Incidence of AE headache: 27.8% (5)
  Incidence of AE protein urine presence: 16.7% (3)
[3]; high-fat meal, 12/17 subjects
  Incidence of AEs (subjects with any AE): 70.6%
[3]; high-fat meal, n=17
  Incidence of AE blood fibrinogen decreased: 23.5% (4)
  Incidence of AE dizziness: 0% (0)
  Incidence of AE head discomfort: 11.8% (2)
  Incidence of AE headache: 47.1% (8)
  Incidence of AE protein urine presence: 0% (0)
[3]; low-fat meal
  Subjects with a CTCAE grade 2 AE (headache); all other AEs grade 1: 1 subject
[3]; low-fat meal, 15/18 subjects
  Incidence of AEs (subjects with any AE): 83.3%
[3]; low-fat meal, n=18
  Incidence of AE blood fibrinogen decreased: 27.8% (5)
  Incidence of AE dizziness: 11.1% (2)
  Incidence of AE head discomfort: 11.1% (2)
  Incidence of AE headache: 44.4% (8)
  Incidence of AE protein urine presence: 5.6% (1)
[4]
  Efficacy compared with capmatinib and crizotinib: comparable with that of capmatinib at 15 mg/kg and crizotinib at 50 mg/kg
[5]
  Solubility in water: practically insoluble in water
[5]; poor aqueous solubility but sufficient permeability
  Biopharmaceutics Classification System (BCS) class: Class II
[5]; weak base drug
  Solubility versus pH: declines greatly when the pH is higher than 1.2

## C[C@@H](Oc1cc(-c2cnn(C3CCNCC3)c2)cnc1N)c1c(Cl)ccc(F)c1Cl [crizotinib]
[1]
  Effect of food on bioavailability: unaffected by food

## CNC(=O)c1cc(Oc2ccc(NC(=O)Nc3ccc(Cl)c(C(F)(F)F)c3)c(F)c2)ccn1 [regorafenib]
[1]
  Bioavailability increase with a high-fat meal: 48%
  Bioavailability increase with a low-fat meal: 36%

## COc1cc2c(Nc3ccc(Br)cc3F)ncnc2cc1OCC1CCN(C)CC1 [vandetanib]
[1]
  Effect of food on bioavailability: unaffected by food

## CCCS(=O)(=O)Nc1ccc(F)c(C(=O)c2c[nH]c3ncc(-c4ccc(Cl)cc4)cc23)c1F [vemurafenib]
[1]; 960mg single dose
  Effect of high-fat meal (increase): 3.7 fold
